Residues, ends and D or L forms follow the SMILES beside them.
Columns and labels:
DPP-IV [1] = target: T1, DPP-IV (Homo sapiens, UniProt P27487); assay: in vitro DPP-IV inhibitory activity; assay type: biochemical; settings: synthesized peptides, in vitro enzyme assay
Method in brief: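 Human DPP-IV (0.1 U/mL) and Gly-Pro-p-nitroanilide (2 mmol/L) solutions made in 100 mmol/L Tris-HCl, pH 8.0. Substrate and sample preincubated 10 min at 37 °C under subdued light. Enzyme then added and incubated 1 h at 37 °C. Stopped with 1 mol/L sodium acetate, pH 4.0, and absorbance read at 405 nm. Inhibition calculated from sample, sample-blank, control and blank absorbances.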

Caco-2 cells [2] = assay: Caco-2 cell viability, MTT colorimetric assay; assay type: cell-based, human; settings: 8 mM peptide, 4 h
Method in brief: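 Caco-2 cells grown in DMEM with 10% FBS and 1% penicillin-streptomycin at 37 °C, 5% CO2. Seeded at 5 × 10^4 cells/well and incubated 24 h. Medium replaced with peptide at 0.5, 1, 2, 4 or 8 mM for 4 h, 6 replicates per sample. MTT solution (5 mg/mL) added for 4 h, formazan dissolved in DMSO with ~15 min shaking, OD read at 490 nm.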

Caco-2 cell monolayer = Caco-2 cell monolayer transmembrane transport; assay type: in vitro ADME, human; settings: 4 mM, 120 min
Method in brief: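 Caco-2 cells seeded at 2 × 10^5 cells/mL on the apical side of 0.4 μm-pore Transwells and cultured 21 days to a differentiated monolayer; TEER over 350 Ω cm2 required. Both sides washed twice and equilibrated 30 min in HBSS. Peptide added apically, HBSS basolaterally, 120 min in incubator. AP and BL liquids analysed by RP-HPLC (1 mL/min, 30 °C column, 220 nm).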

DPP-IV [3] = target: T1, DPP-IV; assay: cell-based
Caco-2 cells [4] = settings: 4 mM; ref Mu et al., 2024; cited from earlier work
glucose metabolism = settings: 300 mg/kg, OGTT normal rats; ref Uenishi et al. (2012); cited from earlier work

T1 sequence (P27487 whole entry): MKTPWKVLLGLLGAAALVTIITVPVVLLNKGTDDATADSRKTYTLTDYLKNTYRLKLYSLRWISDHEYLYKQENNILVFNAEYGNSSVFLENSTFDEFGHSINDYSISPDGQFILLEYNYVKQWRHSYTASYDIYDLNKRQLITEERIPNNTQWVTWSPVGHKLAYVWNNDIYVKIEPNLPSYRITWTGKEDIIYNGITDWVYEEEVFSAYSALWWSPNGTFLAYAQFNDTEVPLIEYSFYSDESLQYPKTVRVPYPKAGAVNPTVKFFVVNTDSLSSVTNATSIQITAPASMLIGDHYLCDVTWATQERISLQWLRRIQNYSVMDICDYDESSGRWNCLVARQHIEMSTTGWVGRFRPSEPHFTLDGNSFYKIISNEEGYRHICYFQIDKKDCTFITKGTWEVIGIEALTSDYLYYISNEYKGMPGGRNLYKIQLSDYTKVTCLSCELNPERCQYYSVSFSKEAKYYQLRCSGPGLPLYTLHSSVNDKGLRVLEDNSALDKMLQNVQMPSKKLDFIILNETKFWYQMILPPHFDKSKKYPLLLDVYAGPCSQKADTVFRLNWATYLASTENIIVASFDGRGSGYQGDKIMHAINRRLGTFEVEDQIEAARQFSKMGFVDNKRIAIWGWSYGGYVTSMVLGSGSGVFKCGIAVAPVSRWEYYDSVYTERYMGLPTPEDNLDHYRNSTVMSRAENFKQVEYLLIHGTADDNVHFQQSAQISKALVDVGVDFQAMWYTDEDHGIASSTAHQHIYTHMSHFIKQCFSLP

CC(C)[C@H](N)C(=O)N1CCC[C@H]1C(=O)N[C@@H](Cc1ccccc1)C(=O)N[C@@H](Cc1c[nH]c2ccccc12)C(=O)N[C@@H](C)C(=O)O [VPFWA] (H-VPFWA-OH; N-terminus and C-terminus assumed)
IC50 (DPP-IV [1]): 251 ± 12.8 µM | survival rates of Caco-2 cells (Caco-2 cells [2]): 76.03 ± 1.08% | passage through the Caco-2 cell monolayer (Caco-2 cell monolayer; AP to BL): pass through the Caco-2 cell monolayer intact | chromatographic peak in the BL-side samples (Caco-2 cell monolayer; RP-HPLC): smallest peak | IC50 (DPP-IV [3]): 325 ± 8.4 µM

LDATDMVALVG
damage to cell viability of Caco-2 cells (Caco-2 cells [4]): least damage to cell viability

LPQNIPPL
glucose metabolism (glucose metabolism): improved glucose metabolism | plasma insulin levels (glucose metabolism): significantly reduced plasma insulin levels

SPVAEVPFLR
damage to cell viability of Caco-2 cells (Caco-2 cells [4]): least damage to cell viability
